Source: ChEMBL document CHEMBL3352115, “Discovery of APD334: Design of a Clinical Stage Functional Antagonist of the Sphingosine-1-phosphate-1 Receptor” (ACS Med Chem Lett, 2014)
Activity calls are given as the source filed them. No cut-off for these calls is given here.

Experiments:
Rattus norvegicus [1] = experiment: Toxicity in Sprague-Dawley rat assessed as mortality at 1000 mg/kg during 14 day repeat dose study; format: organism-based; set-up: dose 1000 mg/kg; conditions: in vivo, 336 h
Summary of the method: (§1)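 14-day repeat-dose rat toxicity study with dose groups of 30, 100, 300 and 1000 mg/kg; animals monitored for tolerability, mortality and CNS clinical signs.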

[2] = Tmax in monkey at 1 mg/kg, iv or 3 mg/kg, po; format: ADME, organism-based, Macaca mulatta; conditions: rhesus monkey, in vivo
Canis familiaris [3] = experiment: Effect on pulse pressure in telemeterized dog up to 40 mg/kg; format: ADME, organism-based, Canis lupus familiaris; set-up: dose 40 mg/kg; conditions: in vivo
Summary of the method: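 Telemeterized dogs dosed at levels up to 40 mg/kg; pulse pressure, heart rate, body temperature and ECG parameters monitored.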

[4] = Systemic clearance in mouse at 1 mg/kg, iv; format: ADME, organism-based; set-up: dose 1 mg/kg, route intravenous; conditions: in vivo
[5] = Ratio of plasma concentration in Sprague-Dawley rat at 14.5 ug/hr/kg dosed as constant infusion to IC50 for reduction in peripheral lymphocyte count in orally dosed rat; format: ADME, organism-based; conditions: in vivo, po
Summary of the method: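 Male Sprague–Dawley rats received a 48 h constant infusion at 14.5 μg/h/kg, and plasma drug concentration was taken at the 48 h time point. […] The ratio is the 48 h plasma concentration divided by that IC50.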

[6] = Protein binding in rat plasma; format: ADME, cell-free; conditions: read-out: PPB (converted)
Mus musculus [7] = experiment: Reduction in peripheral lymphocyte count in orally dosed mouse measured after 24 hrs; format: ADME, organism-based
[8] = Systemic clearance in monkey at 1 mg/kg, iv; format: ADME, organism-based, Macaca mulatta; set-up: dose 1 mg/kg, route intravenous; conditions: rhesus monkey, in vivo
[9] = target: T1, Sphingosine 1-phosphate receptor 1 (Homo sapiens, UniProt P21453); experiment: Agonist activity at human S1P1 receptor assessed as cAMP accumulation by HTRF assay relative to S1P; format: functional
T1 sequence (P21453 whole entry): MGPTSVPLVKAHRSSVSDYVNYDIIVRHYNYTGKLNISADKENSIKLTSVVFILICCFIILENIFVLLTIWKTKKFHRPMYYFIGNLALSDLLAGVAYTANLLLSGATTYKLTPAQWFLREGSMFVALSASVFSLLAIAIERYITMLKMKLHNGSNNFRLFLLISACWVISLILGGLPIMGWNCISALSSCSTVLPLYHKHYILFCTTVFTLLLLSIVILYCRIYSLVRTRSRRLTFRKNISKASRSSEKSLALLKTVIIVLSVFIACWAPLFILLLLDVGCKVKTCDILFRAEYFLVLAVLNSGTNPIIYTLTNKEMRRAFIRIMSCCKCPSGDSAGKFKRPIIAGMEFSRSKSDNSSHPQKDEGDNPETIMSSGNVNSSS
Summary of the method: (§2)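 HTRF cyclase (cAMP) functional assay at S1P1 of each species; EC50 taken as mean of three or more replicates; efficacy given as % agonism relative to S1P.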

[10] = AUC (0 to infinity) in monkey at 1 mg/kg, iv or 3 mg/kg, po; format: ADME, organism-based, Macaca mulatta; conditions: rhesus monkey, plasma
Summary of the method: (§3)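 Preclinical iv/po PK; amorphous free acid dosed orally as a suspension in 0.5% methyl cellulose; clearance and Vss from intravenous administration.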

Canis familiaris [11] = experiment: Reduction in peripheral lymphocyte count in orally dosed dog measured after 24 hrs; format: ADME, organism-based; conditions: Canis lupus familiaris
[12] = Half life in monkey liver microsomes; format: ADME, Macaca mulatta; conditions: rhesus monkey
Summary of the method: (§4)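 Stability on incubation with liver microsomes of each species; half-life reported.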

Rattus norvegicus [13] = experiment: Toxicity in Sprague-Dawley rat assessed as induction of CNS clinical changes at 1000 mg/kg during 14 day repeat dose study; format: organism-based, Central nervous system; set-up: dose 1000 mg/kg; conditions: in vivo, 336 h; summary of the method: as §1
[14] = target: Sphingosine-1-phosphate receptor 1 (Canis lupus familiaris, UniProt W5VNF7); experiment: Agonist activity at dog S1P1 receptor assessed as cAMP accumulation by HTRF assay; format: functional; summary of the method: as §2
Sequence of Sphingosine-1-phosphate receptor 1 (W5VNF7 whole entry): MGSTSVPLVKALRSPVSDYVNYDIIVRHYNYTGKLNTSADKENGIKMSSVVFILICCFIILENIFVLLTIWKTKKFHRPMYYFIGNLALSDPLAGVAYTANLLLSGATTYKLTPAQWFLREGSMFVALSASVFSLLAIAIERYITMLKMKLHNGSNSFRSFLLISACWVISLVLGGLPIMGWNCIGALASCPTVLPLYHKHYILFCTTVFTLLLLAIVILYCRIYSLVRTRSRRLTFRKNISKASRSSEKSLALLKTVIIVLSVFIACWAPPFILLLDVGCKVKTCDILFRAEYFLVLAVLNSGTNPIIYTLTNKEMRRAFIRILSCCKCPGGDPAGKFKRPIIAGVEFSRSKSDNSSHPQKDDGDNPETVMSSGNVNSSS

[15] = Oral bioavailability in dog at 3 mg/kg; format: ADME, organism-based, Canis lupus familiaris; conditions: in vivo
[16] = Volume of distribution at steady state in monkey at 1 mg/kg, iv; format: ADME, organism-based, Macaca mulatta; set-up: dose 1 mg/kg, route intravenous; conditions: rhesus monkey, in vivo, read-out: Vdss
[17] = Oral bioavailability in monkey at 3 mg/kg; format: ADME, organism-based, Macaca mulatta; conditions: rhesus monkey, in vivo
[18] = target: T1, Sphingosine 1-phosphate receptor 1; experiment: Induction of internalization of HA-tagged human S1P1 receptor expressed in CHO cells; format: cell-based
Summary of the method: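 CHO cells expressing HA-tagged human S1P1; receptor internalization measured, IC50 derived.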

Rattus norvegicus [19] = experiment: Reduction in peripheral lymphocyte count in orally dosed rat measured after 24 hrs; format: ADME, organism-based
[20] = Half life in human liver microsomes; format: ADME; summary of the method: as §4
[21] = target: Sphingosine 1-phosphate receptor 1 (Mus musculus, UniProt O08530); experiment: Agonist activity at mouse S1P1 receptor assessed as cAMP accumulation by HTRF assay; format: functional; summary of the method: as §2
Sequence of Sphingosine 1-phosphate receptor 1 (Mus musculus, UniProt O08530) (O08530 whole entry): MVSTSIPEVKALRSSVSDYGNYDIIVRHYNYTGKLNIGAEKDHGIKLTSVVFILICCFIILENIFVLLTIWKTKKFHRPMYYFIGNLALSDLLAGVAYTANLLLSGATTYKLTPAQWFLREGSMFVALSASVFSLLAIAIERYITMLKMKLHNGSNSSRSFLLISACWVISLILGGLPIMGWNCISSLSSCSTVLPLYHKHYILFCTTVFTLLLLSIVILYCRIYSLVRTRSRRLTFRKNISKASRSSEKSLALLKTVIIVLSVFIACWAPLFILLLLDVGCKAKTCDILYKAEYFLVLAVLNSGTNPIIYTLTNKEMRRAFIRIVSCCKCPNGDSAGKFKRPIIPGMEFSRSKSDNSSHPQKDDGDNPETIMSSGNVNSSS

Cytochrome P450 2C9 = Cytochrome P450 2C9 (Homo sapiens, UniProt P11712); experiment: Inhibition of CYP2C9 (unknown origin); format: ADME
Sequence of Cytochrome P450 2C9 (P11712 whole entry): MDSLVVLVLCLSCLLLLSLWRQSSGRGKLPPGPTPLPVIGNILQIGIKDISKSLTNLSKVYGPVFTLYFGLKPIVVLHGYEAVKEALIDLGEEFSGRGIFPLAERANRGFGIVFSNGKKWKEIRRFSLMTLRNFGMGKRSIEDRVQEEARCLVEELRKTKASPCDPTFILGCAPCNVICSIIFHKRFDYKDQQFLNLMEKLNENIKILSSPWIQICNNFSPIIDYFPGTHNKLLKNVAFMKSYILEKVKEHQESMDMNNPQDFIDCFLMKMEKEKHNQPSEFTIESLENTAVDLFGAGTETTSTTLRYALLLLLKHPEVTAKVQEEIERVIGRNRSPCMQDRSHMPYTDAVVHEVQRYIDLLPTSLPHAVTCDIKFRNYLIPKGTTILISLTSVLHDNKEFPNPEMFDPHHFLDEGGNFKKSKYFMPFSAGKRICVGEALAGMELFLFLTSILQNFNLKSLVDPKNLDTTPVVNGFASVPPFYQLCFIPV

[22] = Tmax in mouse at 1 mg/kg, iv or 1 mg/kg, po; format: ADME, organism-based; conditions: in vivo
[23] = Oral bioavailability in mouse at 1 mg/kg; format: ADME, organism-based; conditions: in vivo
[24] = Volume of distribution at steady state in rat at 1 mg/kg, iv; format: ADME, organism-based; set-up: dose 1 mg/kg, route intravenous; conditions: in vivo, read-out: Vdss
[25] = Tmax in rat at 1 mg/kg, iv or 1 mg/kg, po; format: ADME, organism-based; conditions: in vivo
[26] = Cmax in monkey at 1 mg/kg, iv or 3 mg/kg, po; format: ADME, organism-based, Macaca mulatta; conditions: rhesus monkey, in vivo; summary of the method: as §3
[27] = Systemic clearance in dog at 1 mg/kg, iv; format: ADME, organism-based, Canis lupus familiaris; set-up: dose 1 mg/kg, route intravenous; conditions: in vivo
[28] = target: Sphingosine 1-phosphate receptor 4 (Homo sapiens) (UniProt O95977); experiment: Agonist activity at human S1P4 receptor by beta-arrestin recruitment assay relative to S1P
Sequence of Sphingosine 1-phosphate receptor 4 (Homo sapiens) (O95977 whole entry): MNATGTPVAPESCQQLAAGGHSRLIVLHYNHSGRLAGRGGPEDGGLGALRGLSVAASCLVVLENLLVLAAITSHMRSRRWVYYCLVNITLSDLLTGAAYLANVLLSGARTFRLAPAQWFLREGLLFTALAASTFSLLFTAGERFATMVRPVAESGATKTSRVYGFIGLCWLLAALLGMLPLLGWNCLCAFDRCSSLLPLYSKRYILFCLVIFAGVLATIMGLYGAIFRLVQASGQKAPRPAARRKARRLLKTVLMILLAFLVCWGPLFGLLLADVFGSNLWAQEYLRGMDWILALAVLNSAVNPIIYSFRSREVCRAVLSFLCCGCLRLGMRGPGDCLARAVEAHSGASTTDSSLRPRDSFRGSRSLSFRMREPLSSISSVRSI

[29] = AUC (0 to infinity) in mouse at 1 mg/kg, iv or 1 mg/kg, po; format: ADME, organism-based; conditions: plasma; summary of the method: as §3
[30] = Half life in dog liver microsomes; format: ADME, Canis lupus familiaris; summary of the method: as §4
Cytochrome P450 2C19 = Cytochrome P450 2C19 (Homo sapiens, UniProt P33261); experiment: Inhibition of CYP2C19 (unknown origin); format: ADME
Sequence of Cytochrome P450 2C19 (P33261 whole entry): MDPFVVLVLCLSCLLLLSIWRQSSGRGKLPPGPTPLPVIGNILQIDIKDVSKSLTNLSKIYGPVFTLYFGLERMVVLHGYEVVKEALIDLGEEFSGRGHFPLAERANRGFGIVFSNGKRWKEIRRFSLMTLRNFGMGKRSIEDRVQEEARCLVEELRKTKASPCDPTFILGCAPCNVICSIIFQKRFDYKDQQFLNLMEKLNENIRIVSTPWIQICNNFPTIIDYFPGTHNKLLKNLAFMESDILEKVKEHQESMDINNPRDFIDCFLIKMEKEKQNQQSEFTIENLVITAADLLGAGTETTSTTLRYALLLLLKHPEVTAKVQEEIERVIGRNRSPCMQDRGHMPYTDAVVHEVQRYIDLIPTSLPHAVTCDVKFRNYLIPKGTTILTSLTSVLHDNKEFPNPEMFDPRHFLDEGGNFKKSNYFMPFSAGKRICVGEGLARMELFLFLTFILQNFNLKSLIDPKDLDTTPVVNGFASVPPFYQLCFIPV

[31] = Elimination half life in mouse at 1 mg/kg, po; format: ADME, organism-based; set-up: dose 1 mg/kg, route oral; conditions: in vivo, read-out: beta t1/2 (converted); summary of the method: as §3
Rattus norvegicus [32] = experiment: Improvement histological parameters of knee and ankles in Lewis rat collagen-induced arthritis model at 3 mg/kg, po qd measured on day 17; format: functional, organism-based; set-up: dose 3 mg/kg
[33] = target: Sphingosine 1-phosphate receptor 2 (Homo sapiens, UniProt O95136); experiment: Agonist activity at human S1P2 receptor by beta-arrestin recruitment assay
Sequence of Sphingosine 1-phosphate receptor 2 (O95136 whole entry, the tested form may be a part): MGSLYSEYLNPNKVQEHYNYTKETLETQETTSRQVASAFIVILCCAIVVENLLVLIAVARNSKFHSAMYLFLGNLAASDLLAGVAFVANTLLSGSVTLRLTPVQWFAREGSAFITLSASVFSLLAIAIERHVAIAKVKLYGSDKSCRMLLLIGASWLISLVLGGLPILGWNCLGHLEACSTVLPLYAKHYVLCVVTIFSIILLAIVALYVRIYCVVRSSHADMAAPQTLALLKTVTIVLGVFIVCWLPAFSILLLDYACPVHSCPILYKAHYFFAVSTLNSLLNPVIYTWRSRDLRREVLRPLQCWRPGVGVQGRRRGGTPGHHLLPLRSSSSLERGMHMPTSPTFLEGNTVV

[34] = Drug level in Sprague-Dawley rat plasma at 14.5 ug/hr/kg dosed as constant infusion measured after 48 hrs; format: ADME, organism-based; conditions: iv
Summary of the method: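 Male Sprague–Dawley rats given constant infusion at 14.5 μg/h/kg for 48 h; brain and plasma concentrations measured at 48 h.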

Salmonella typhimurium = experiment: Genotoxicity in Salmonella typhimurium in presence of rat liver S9 fraction by Ames bacterial reverse mutation assay; format: toxicity, organism-based; conditions: salmonella enterica subsp. enterica serovar typhimurium
[35] = target: Voltage-gated inwardly rectifying potassium channel KCNH2 (Homo sapiens, UniProt Q12809); experiment: Displacement of [3H]astemizole from human ERG
Sequence of Voltage-gated inwardly rectifying potassium channel KCNH2 (Q12809 whole entry): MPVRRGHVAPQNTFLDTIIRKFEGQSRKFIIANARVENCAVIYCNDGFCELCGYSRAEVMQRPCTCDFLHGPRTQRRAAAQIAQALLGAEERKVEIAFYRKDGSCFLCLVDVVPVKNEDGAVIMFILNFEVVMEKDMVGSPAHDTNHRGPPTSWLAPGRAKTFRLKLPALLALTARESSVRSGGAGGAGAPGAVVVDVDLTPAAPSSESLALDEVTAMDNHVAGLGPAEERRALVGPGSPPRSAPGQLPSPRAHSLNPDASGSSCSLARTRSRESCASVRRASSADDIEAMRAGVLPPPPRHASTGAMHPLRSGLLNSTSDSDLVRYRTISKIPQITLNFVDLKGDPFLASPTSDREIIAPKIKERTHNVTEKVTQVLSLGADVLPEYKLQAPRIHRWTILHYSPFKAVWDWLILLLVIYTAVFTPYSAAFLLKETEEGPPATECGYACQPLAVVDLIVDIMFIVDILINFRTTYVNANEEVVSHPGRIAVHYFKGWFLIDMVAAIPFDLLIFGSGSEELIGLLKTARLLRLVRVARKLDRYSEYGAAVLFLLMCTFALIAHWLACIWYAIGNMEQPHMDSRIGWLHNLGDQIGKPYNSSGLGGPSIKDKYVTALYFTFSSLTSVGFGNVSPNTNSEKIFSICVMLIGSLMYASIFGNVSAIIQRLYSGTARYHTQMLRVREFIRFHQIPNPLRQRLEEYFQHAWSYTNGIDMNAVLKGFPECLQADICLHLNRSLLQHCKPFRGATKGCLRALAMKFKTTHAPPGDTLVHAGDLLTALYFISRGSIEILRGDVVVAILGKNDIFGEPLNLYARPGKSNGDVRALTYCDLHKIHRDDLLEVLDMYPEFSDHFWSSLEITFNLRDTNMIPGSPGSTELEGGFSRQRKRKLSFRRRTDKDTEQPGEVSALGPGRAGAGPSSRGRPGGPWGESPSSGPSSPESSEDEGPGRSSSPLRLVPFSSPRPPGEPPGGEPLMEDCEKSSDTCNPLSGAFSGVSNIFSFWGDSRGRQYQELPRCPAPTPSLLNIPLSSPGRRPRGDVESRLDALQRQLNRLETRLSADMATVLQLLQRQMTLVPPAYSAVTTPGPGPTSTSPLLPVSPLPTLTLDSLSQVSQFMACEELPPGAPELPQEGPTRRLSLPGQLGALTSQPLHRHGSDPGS
Summary of the method: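 hERG interaction assessed by [³H]-astemizole binding displacement.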

[36] = Elimination half life in dog at 3 mg/kg, po; format: ADME, organism-based, Canis lupus familiaris; set-up: dose 3 mg/kg, route oral; conditions: in vivo, read-out: beta t1/2 (converted); summary of the method: as §3
[37] = target: Sphingosine 1-phosphate receptor 3 (Homo sapiens, UniProt Q99500); experiment: Agonist activity at human S1P3 receptor by beta-arrestin recruitment assay
Sequence of Sphingosine 1-phosphate receptor 3 (Q99500 whole entry): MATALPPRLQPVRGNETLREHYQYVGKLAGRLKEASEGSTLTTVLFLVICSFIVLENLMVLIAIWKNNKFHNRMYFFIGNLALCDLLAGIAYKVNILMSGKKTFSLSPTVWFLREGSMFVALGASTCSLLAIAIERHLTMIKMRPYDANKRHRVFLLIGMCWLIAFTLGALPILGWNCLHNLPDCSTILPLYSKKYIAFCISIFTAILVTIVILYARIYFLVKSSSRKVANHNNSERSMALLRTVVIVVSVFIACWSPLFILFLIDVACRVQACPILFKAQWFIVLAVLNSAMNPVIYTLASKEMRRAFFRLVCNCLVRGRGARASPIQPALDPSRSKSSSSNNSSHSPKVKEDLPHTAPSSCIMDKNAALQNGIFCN

Mus musculus [38] = experiment: Systemic clearance in mouse at 1 mg/kg, iv relative to liver blood flow; format: ADME, organism-based; set-up: dose 1 mg/kg, route intravenous; conditions: in vivo
Mus musculus [39] = experiment: Reduction in disease severity in C57Bl/6 mouse experimental autoimmune encephalomyelitis model of multiple sclerosis at 3 mg/kg dosed once daily beginning on day 18 and continued to day 37; format: functional, organism-based; set-up: dose 3 mg/kg
Summary of the method: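 Female C57Bl/6 mice with MOG35–55-induced EAE; once-daily treatment started day 18 after severe disease onset and continued to day 37; vehicle 0.5% methylcellulose; clinical scoring.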

[40] = Cmax in Sprague-Dawley rat at 300 mg/kg; format: ADME, organism-based; set-up: dose 300 mg/kg; conditions: in vivo
Summary of the method: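 Sprague–Dawley rats dosed at 300 and 1000 mg/kg in a separate dose-proportionality exposure study; Cmax determined.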

[41] = Volume of distribution at steady state in dog at 1 mg/kg, iv; format: ADME, organism-based, Canis lupus familiaris; set-up: dose 1 mg/kg, route intravenous; conditions: in vivo, read-out: Vdss
[42] = AUC (0 to infinity) in rat at 1 mg/kg, iv or 1 mg/kg, po; format: ADME, organism-based; conditions: plasma; summary of the method: as §3

**Q.** Which Activity (Rattus norvegicus [1]) does the source give for O=C(O)C[C@H]1CCc2c1[nH]c1ccc(OCc3ccc(C4CCCC4)c(C(F)(F)F)c3)cc21 [ETRASIMOD] here?
**A.** Its Activity is “Toxic”.

**Q.** And the Tmax [2]?
**A.** The Tmax was 3.33 h.

**Q.** What about the Activity (Canis familiaris [3]) of the same compound?
**A.** Its Activity is “Non-toxic”.

**Q.** And the clearance [4]?
**A.** The clearance was 1.83 mL/min/kg.

**Q.** And the Ratio [5]?
**A.** The Ratio was 2.

**Q.** And the fraction unbound [6]?
**A.** Its fraction unbound is 0.02.

**Q.** What about the IC50 (Mus musculus [7]) of the same compound?
**A.** The IC50 was 101 nM.

**Q.** What about the clearance [8] of the same compound?
**A.** Its clearance is 0.947 mL/min/kg.

**Q.** And the Emax [9]?
**A.** The Emax was 102%.

**Q.** And the AUC(0-inf) [10]?
**A.** Its AUC(0-inf) is 23100 ng·h/mL.

**Q.** And the IC50 (Canis familiaris [11])?
**A.** The IC50 was 58 nM.

**Q.** What about the half-life [12] of the same compound?
**A.** Its half-life is > 1 h.

**Q.** And the Activity (Rattus norvegicus [13])?
**A.** Its Activity is “Toxic”.

**Q.** And the EC50 [14]?
**A.** The EC50 was 0.34 nM.

**Q.** What about the bioavailability [15] of the same compound?
**A.** Its bioavailability is 73.2%.

**Q.** And the Vd [16]?
**A.** Its Vd is 0.411 L/kg.

**Q.** And the bioavailability [17]?
**A.** Its bioavailability is 43.8%.

**Q.** What about the IC50 [18] of the same compound?
**A.** The IC50 was 1.88 nM.

**Q.** And the IC50 (Rattus norvegicus [19])?
**A.** The IC50 was 51 nM.

**Q.** And the half-life [20]?
**A.** The half-life was > 1 h.

**Q.** What about the EC50 [21] of the same compound?
**A.** Its EC50 is 0.44 nM.

**Q.** What about the IC50 (Cytochrome P450 2C9) of the same compound?
**A.** Its IC50 is > 50000 nM.

**Q.** And the Tmax [22]?
**A.** Its Tmax is 8 h.

**Q.** And the bioavailability [23]?
**A.** The bioavailability was 100%.

**Q.** And the Vd [24]?
**A.** The Vd was 1.61 L/kg.

**Q.** What about the Tmax [25] of the same compound?
**A.** The Tmax was 7.33 h.

**Q.** And the Cmax [26]?
**A.** Its Cmax is 2870 ng/mL.

**Q.** What about the clearance [27] of the same compound?
**A.** Its clearance is 0.23 mL/min/kg.

**Q.** What about the Emax [28] of the same compound?
**A.** The Emax was 63%.

**Q.** And the AUC(0-inf) [29]?
**A.** The AUC(0-inf) was 10300 ng·h/mL.

**Q.** And the half-life [30]?
**A.** Its half-life is > 1 h.

**Q.** And the IC50 (Cytochrome P450 2C19)?
**A.** Its IC50 is > 50000 nM.

**Q.** What about the half-life [31] of the same compound?
**A.** Its half-life is 12.3 h.

**Q.** And the Activity (Rattus norvegicus [32])?
**A.** The Activity was “Active”.

**Q.** And the EC50 [33]?
**A.** Its EC50 is > 10000 nM.

**Q.** What about the concentration at 48 h [34] of the same compound?
**A.** The concentration at 48 h was 0.11 µM.

**Q.** And the Activity (Salmonella typhimurium)?
**A.** The Activity was “Non-toxic”.

**Q.** What about the IC50 [35] of the same compound?
**A.** Its IC50 is > 30000 nM.

**Q.** And the half-life [36]?
**A.** Its half-life is 28.8 h.

**Q.** And the EC50 [37]?
**A.** The EC50 was > 10000 nM.

**Q.** And the CL (Mus musculus [38])?
**A.** The CL was 2%.

**Q.** What about the Activity (Mus musculus [39]) of the same compound?
**A.** The Activity was “Active”.

**Q.** What about the Cmax [40] of the same compound?
**A.** Its Cmax is 136 µM.

**Q.** And the Vd [41]?
**A.** The Vd was 0.609 L/kg.

**Q.** What about the AUC(0-inf) [42] of the same compound?
**A.** Its AUC(0-inf) is 3790 ng·h/mL.
